The results in this text go back to ChEMBL document CHEMBL4387746, “Chemical conversion of nicotinamide into type I positive allosteric modulator of α7 nAChRs” (Bioorg Med Chem Lett, 2019).

Active and inactive are the calls of the source. No cut-off for these calls is given here.

Format in all cases: cell-based
In assay [1] the target is T1, Neuronal acetylcholine receptor subunit alpha-7 (Homo sapiens, UniProt P36544). Kind of assay: Positive allosteric modulation activity at alpha7 nAChR (unknown origin) expressed in Xenopus laevis oocytes assessed as increase in acetylcholine-induced channel current at 10 uM at -90 mV holding potential by two-electrode voltage clamp method relative control. The method in brief:
(§1)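 Human α7 nAChR expressed in Xenopus laevis oocytes and recorded by two-electrode voltage clamp. Each compound was tested at 10 μM with 100 μM ACh. Data come from 2–5 individual oocytes.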

Assay [2] deals with T1, Neuronal acetylcholine receptor subunit alpha-7. Kind of assay: Agonist activity at human alpha7 nAChR expressed in Xenopus laevis oocytes assessed as increase in channel current at -90 mV holding potential by two-electrode voltage clamp method.
Assay [3] has the same target. Kind of assay: Positive allosteric modulation activity at human alpha7 nAChR expressed in Xenopus laevis oocytes assessed as increase in acetylcholine-induced channel current at 10 uM at -90 mV holding potential preincubated for 2 mins followed by co-application with acetylcholine for 10 secs by two-electrode voltage clamp method relative to control. A digest of the protocol: as §1

Assay [4] shares this target. Kind of assay: Positive allosteric modulation activity at human alpha7 nAChR expressed in Xenopus laevis oocytes assessed as increase in acetylcholine-induced channel current at 0.1 uM to 30 uM at -90 mV holding potential preincubated for 2 mins followed by co-application with acetylcholine for 10 secs by two-electrode voltage clamp method relative to control. The method in brief: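 A control current to 100 μM ACh alone was recorded first. Oocytes expressing α7 nAChR were then preincubated 2 min with compound at 0.1–30 μM, followed by co-application with 100 μM ACh for 10 s. Peak currents were normalised to the 100 μM ACh-alone amplitude. Data were fitted for EC50, Emax and Hill coefficient, n = 4 per point.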

For assay [5] the target is unchanged. Kind of assay: Positive allosteric modulation activity at human alpha7 nAChR expressed in Xenopus laevis oocytes assessed as increase in acetylcholine-induced channel current at -90 mV holding potential preincubated for 2 mins followed by co-application with acetylcholine for 10 secs by two-electrode voltage clamp method. A digest of the protocol:
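Human α7 nAChR was recorded in Xenopus oocytes by two-electrode voltage clamp, with 100 μM ACh as agonist. EC50 is the compound concentration giving half of the maximum activation effect. Data come from 2–5 individual oocytes.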

The target is the same in assay [6]. Briefly: Induction of desensitization of human alpha7 nAChR expressed in Xenopus laevis oocytes assessed as acetylcholine-induced channel desensitization time constant at 10 uM at -90 mV holding potential by two-electrode voltage clamp method (reference value: 6.37 +/- 2.56).
Assay [7] addresses Neuronal acetylcholine receptor; alpha3/beta4 (Rattus norvegicus) (UniProt P04757+P12392). Briefly: Positive allosteric modulation activity at rat alpha3beta4 nAChR expressed in Xenopus laevis oocytes assessed as increase in acetylcholine-induced channel current at 10 uM at -90 mV holding potential preincubated for 2 mins followed by co-application with acetylcholine for 10 secs by two-electrode voltage clamp method relative to control.

Assay [8] concerns the target T1, Neuronal acetylcholine receptor subunit alpha-7. Briefly: Positive allosteric modulation activity at human alpha7 nAChR expressed in Xenopus laevis oocytes assessed as increase in acetylcholine-induced channel current by measuring maximum efficacy of acetylcholine at 10 uM at -90 mV holding potential preincubated for 2 mins followed by co-application with acetylcholine for 10 secs by two-electrode voltage clamp method relative to control. The method in brief: (§2)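 ACh concentration-response on α7-expressing Xenopus oocytes, run without compound or after 2 min preincubation with 10 μM compound. Peak currents were normalised to the current evoked by 100 μM ACh alone. Curves were fitted for Emax, ACh EC50 and Hill coefficient, n = 4 per point.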

Assay [9] addresses T2, 5-hydroxytryptamine receptor 3A (Homo sapiens) (UniProt P46098).
T2 sequence (whole entry): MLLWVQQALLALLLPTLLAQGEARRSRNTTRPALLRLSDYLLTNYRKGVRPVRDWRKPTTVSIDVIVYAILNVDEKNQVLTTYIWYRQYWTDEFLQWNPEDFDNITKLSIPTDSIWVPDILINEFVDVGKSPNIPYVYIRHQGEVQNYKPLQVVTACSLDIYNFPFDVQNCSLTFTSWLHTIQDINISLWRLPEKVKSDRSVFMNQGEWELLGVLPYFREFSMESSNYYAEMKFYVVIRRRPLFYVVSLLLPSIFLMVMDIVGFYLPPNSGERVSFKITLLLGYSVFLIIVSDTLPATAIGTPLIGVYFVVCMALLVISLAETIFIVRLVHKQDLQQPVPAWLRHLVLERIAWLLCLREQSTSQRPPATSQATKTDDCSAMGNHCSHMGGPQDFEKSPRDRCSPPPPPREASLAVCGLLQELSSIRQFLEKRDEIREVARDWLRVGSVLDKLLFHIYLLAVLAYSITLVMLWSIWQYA
Kind of assay: Positive allosteric modulation activity at human 5-HT3A receptor expressed in Xenopus laevis oocytes assessed as increase in acetylcholine-induced channel current at 10 uM at -90 mV holding potential preincubated for 2 mins followed by co-application with acetylcholine for 10 secs by two-electrode voltage clamp method relative to control.

Assay [10] concerns the target Neuronal acetylcholine receptor; alpha4/beta2 (Rattus norvegicus) (UniProt P09483+P12390). Briefly: Positive allosteric modulation activity at rat alpha4beta2 nAChR expressed in Xenopus laevis oocytes assessed as increase in acetylcholine-induced channel current at 10 uM at -90 mV holding potential preincubated for 2 mins followed by co-application with acetylcholine for 10 secs by two-electrode voltage clamp method relative to control.

The target of assay [11] is T1, Neuronal acetylcholine receptor subunit alpha-7. Briefly: Positive allosteric modulation activity at human alpha7 nAChR expressed in Xenopus laevis oocytes assessed as increase in acetylcholine-induced channel current by measuring maximum efficacy of acetylcholine at 10 uM at -90 mV holding potential preincubated for 2 mins followed by co-application with acetylcholine for 10 secs by two-electrode voltage clamp method (reference value: 339%). The method in brief: as §2

T1 sequence (P36544 whole entry): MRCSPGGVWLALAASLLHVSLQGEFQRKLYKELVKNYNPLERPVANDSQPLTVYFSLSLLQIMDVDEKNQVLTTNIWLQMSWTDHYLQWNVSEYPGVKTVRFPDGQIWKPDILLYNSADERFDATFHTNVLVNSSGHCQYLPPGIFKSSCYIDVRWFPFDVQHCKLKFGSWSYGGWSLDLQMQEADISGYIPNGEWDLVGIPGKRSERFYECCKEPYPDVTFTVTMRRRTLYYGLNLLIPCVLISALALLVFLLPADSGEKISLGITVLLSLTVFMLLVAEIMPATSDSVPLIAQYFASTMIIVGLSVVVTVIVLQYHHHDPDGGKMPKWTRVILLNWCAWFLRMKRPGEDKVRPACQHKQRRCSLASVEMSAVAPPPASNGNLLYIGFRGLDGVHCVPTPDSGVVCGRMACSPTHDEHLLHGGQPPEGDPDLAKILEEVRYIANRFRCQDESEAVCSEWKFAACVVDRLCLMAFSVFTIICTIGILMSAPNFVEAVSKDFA

For the compound `Cc1ccc(Nc2nc3ncn(-c4c(C)cccc4Cl)c(=O)c3s2)cc1`, in assay [1], the Emax amounted to 1620%.

Consider `Cc1cccc(Cl)c1NC(=O)c1cc(-c2ccc(F)cc2Cl)cnc1N`, for which the outcome in assay [2] was inactive. Further, the Emax in assay [3] is 186%.

For `Cc1cccc(Cl)c1NC(=O)c1cc(-c2cccc(F)c2)cnc1N`, the result in [2] was inactive. For the same compound, the Emax in assay [3] came to 86%.

As for `Cc1cccc(Cl)c1NC(=O)c1cc(-c2ccsc2)cnc1N`, the outcome in assay [2] was inactive. The Emax in assay [3] was determined as 153%.

Regarding `Cc1cccc(Cl)c1-n1cnc2nc(SCc3ccccc3)sc2c1=O`, the Emax in assay [1] turned out to be 1630%.

For `Cc1cccc(Cl)c1NC(=O)c1cc(-c2ccc(O)cc2)cnc1N`, the outcome in assay [2] was inactive. Further, the Emax in assay [3] is 257%.

For `Cc1cccc(Cl)c1NC(=O)c1cncc(-c2ccc(Cl)cc2)c1`, in [2], the outcome was inactive. Also, the Emax in assay [3] came out at 150%.

With `Cc1cccc(Cl)c1-n1cnc2ccc(-c3ccc(F)cc3)cc2c1=O`, the Emax in assay [1] was found to be 76%.

`Cc1cccc(Cl)c1NC(=O)c1cc(-c2ccoc2)cnc1N`: the outcome in assay [2] was inactive. The maximal response (Emax) in assay [3] was found to be 111%.

`Cc1cc(-c2cnc(N)c(C(=O)Nc3c(C)cccc3Cl)c2)ccc1F`: the outcome in [2] was inactive. In assay [4], the Activity entry was “Dose-dependent effect”. Moreover, the maximal response (Emax) in assay [3] came to 1470%; in [7], 78%; in assay [9], 94%; in assay [10] it was 72%; in assay [11] it was 2170%. In assay [5], the EC50 was determined as 3.34 µM. Moreover, in [6], the K stood at 3.49. In assay [8], the fold change (FC) is 7.

For `CCc1ccc(-c2cnc(N)c(C(=O)Nc3c(C)cccc3Cl)c2)cc1`, the result in assay [2] was inactive. For the same compound, the Emax in assay [3] came out at 455%. The EC50 in assay [5] was 1.35 µM.

Regarding `Cc1ccc(-c2cnc(N)c(C(=O)Nc3c(C)cccc3Cl)c2)cc1`, the outcome in [2] was inactive. Moreover, in assay [3], the Emax is 539%. The EC50 in assay [5] is 3.19 µM.

Take `Cc1cccc(Cl)c1NC(=O)c1cc(-c2ccccc2)cnc1N`: the result in assay [2] was inactive. For the same compound, the Emax in assay [3] was determined as 273%.

Consider `Cc1cc(-c2cnc(N)c(C(=O)Nc3ccccc3)c2)ccc1F`, for which the result in [2] was inactive. Further, the Emax in assay [3] was 94%.

Regarding `COc1ccc(-c2ccc3ncn(-c4c(C)cccc4Cl)c(=O)c3c2)cc1`, in assay [1], the Emax was determined as 65%.

Consider `COc1cccc(-c2cnc(N)c(C(=O)Nc3c(C)cccc3Cl)c2)c1`, for which the result in assay [2] was inactive. Also, the Emax in [3] was found to be 212%.

`COc1ccc(-c2cnc(N)c(C(=O)Nc3c(C)cccc3Cl)c2)cc1`: the result in assay [2] was inactive. For the same compound, the Emax in [3] stood at 531%. For the same compound, in [5], the EC50 came to 8.5 µM.

On to `COc1ccccc1-c1cnc(N)c(C(=O)Nc2c(C)cccc2Cl)c1`, for which, in assay [2], the outcome was inactive. The Emax in assay [3] was determined as 1010%. Besides, in assay [5], the EC50 is 4.32 µM.

`Cc1cccc(Cl)c1NC(=O)c1cc(-c2ccc(Cl)c(F)c2)cnc1N`: in assay [2], the result was inactive. For the same compound, in assay [3], the Emax turned out to be 229%.

Regarding `CSc1ccc(-c2cnc(N)c(C(=O)Nc3c(C)cccc3Cl)c2)cc1`, the outcome in assay [2] was inactive. In assay [3], the Emax amounted to 774%. The EC50 in assay [5] was 4.96 µM.

`Cc1cccc(Cl)c1NC(=O)c1cc(-c2ccc(C(F)(F)F)cc2)cnc1N`: the result in assay [2] was inactive. Moreover, the Emax in assay [3] came to 164%.

`Cc1cccc(Cl)c1NC(=O)c1cc(-c2ccc(Cl)cc2)cnc1N`: the result in assay [2] was inactive. For the same compound, the Emax in [3] was determined as 278%.

With `Cc1cccc(Cl)c1NC(=O)c1cc(-c2cccnc2)cnc1N`, the outcome in [2] was inactive. For the same compound, the Emax in assay [3] came out at 138%.

Regarding `Cc1cccc(Cl)c1NC(=O)c1cc(-c2ccc(OC(F)(F)F)cc2)cnc1N`, the result in assay [2] was inactive. The Emax in [3] worked out at 153%.

With `Cc1cccc(Cl)c1NC(=O)c1cc(-c2ccc([N+](=O)[O-])cc2)cnc1N`, in assay [2], the outcome was inactive. Besides, the Emax in assay [3] was 135%.

With `Cc1cccc(Cl)c1NC(=O)c1cc(-c2ccc(F)c(Cl)c2)cnc1N`, the outcome in assay [2] was inactive. Besides, in [3], the Emax is 495%. In addition, in [5], the EC50 was 5.49 µM.

`Cc1cc(F)ccc1-c1cnc(N)c(C(=O)Nc2c(C)cccc2Cl)c1`: the outcome in [2] was inactive. The Emax in [3] was found to be 225%.

On to `CC(=O)Nc1ccc(-c2cnc(N)c(C(=O)Nc3c(C)cccc3Cl)c2)cc1`, for which the result in assay [2] was inactive. Besides, the Emax in assay [3] turned out to be 109%.

For `Cc1ccc(-c2cnc(N)c(C(=O)Nc3c(C)cccc3Cl)c2)c(F)c1`, the outcome in assay [2] was inactive. Further, the Emax in [3] amounted to 372%.

For the compound `Cc1ccc(-c2cncc(C(=O)Nc3c(C)cccc3Cl)c2)cc1`, the result in assay [2] was inactive. The Emax in assay [3] was determined as 603%. The EC50 in [5] worked out at 1.97 µM.

Consider `Cc1cccc(Cl)c1NC(=O)c1cncc(-c2ccc(F)cc2)c1`, for which the result in assay [2] was inactive. In addition, the Emax in assay [3] stood at 248%.

Turning to `Cc1ccc(-c2cnc(N)c(C(=O)Nc3c(C)cccc3Cl)c2)cc1F`, the outcome in [2] was inactive. For the same compound, the Emax in [3] is 609%. Further, the EC50 in assay [5] is 3.31 µM.

With `Cc1cc(-c2cnc(N)c(C(=O)Nc3ccccc3C)c2)ccc1F`, in [2], the result was inactive. Besides, the Emax in assay [3] was 156%.

Turning to `Cc1cccc(Cl)c1NC(=O)c1cc(-c2ccc(F)cc2)ccc1N`, in [2], the outcome was inactive. The Emax in assay [3] came out at 136%.

In the case of `Cc1cccc(Cl)c1NC(=O)c1cc(-c2ccccc2F)cnc1N`, the result in [2] was inactive. Further, the Emax in [3] is 119%.

For the compound `Cc1cccc(Cl)c1NC(=O)c1cc(-c2ccc(F)cc2)cnc1N`, the outcome in [2] was inactive. Moreover, the Emax in [3] amounted to 604%. Also, in [5], the EC50 was 4.57 µM.
